pIC50: −log10 of the molar value.
Test system: not listed separately
Test: Volume of distribution in rat at 2 mg/kg, iv
Type: ADME, organism-based
Set-up: dose 2 mg/kg, route intravenous
Settings: in vivo

SMILES	Vd
CCOC(=O)N1c2ccc(C(F)(F)F)cc2N(C(c2cc(C(F)(F)F)cc(C(F)(F)F)c2)c2nnn(C)n2)C[C@H]1CC (stereo in doubt; (D2)-55d)	2.6 L/kg

Test system: not listed separately
Test: Solubility at pH 7.4
Type: physicochemical
Settings: buffer

SMILES	Solubility
CCOC(=O)N1c2ccc(C(F)(F)F)cc2N(C(c2cc(C(F)(F)F)cc(C(F)(F)F)c2)c2nnn(C)n2)C[C@H]1CC (stereo in doubt; (D2)-55d)	< 0.01 µg/mL

Molecular target: T1, Cholesteryl ester transfer protein (Homo sapiens, UniProt P11597)
T1 sequence (P11597 whole entry): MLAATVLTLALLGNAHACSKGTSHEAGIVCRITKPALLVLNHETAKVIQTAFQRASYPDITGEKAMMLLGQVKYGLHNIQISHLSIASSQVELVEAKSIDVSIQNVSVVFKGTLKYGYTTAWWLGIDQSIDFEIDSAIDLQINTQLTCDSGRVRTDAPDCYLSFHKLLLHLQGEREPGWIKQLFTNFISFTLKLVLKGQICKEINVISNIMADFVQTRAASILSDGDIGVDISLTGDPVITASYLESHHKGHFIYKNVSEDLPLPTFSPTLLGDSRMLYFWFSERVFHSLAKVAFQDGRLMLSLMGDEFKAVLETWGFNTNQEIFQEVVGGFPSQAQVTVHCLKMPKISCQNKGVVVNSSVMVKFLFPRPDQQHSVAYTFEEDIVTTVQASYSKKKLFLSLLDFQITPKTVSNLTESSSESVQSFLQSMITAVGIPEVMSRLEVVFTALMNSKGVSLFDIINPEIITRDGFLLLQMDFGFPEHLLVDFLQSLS
Test: Inhibition of CETP in human plasma
Type: cell-free
Settings: not given
Summary of the method: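 Radiometric transfer of ³H-cholesteryl ester from HDL to LDL, with human plasma supplying both CETP and LDL. Inhibitor, plasma and ³H-CE-HDL (diluted to 50 cholesterol) were incubated in 4% (v/v) final DMSO for 6 h at 37 °C. The reaction was stopped with 10 U heparin in 0.3 M MnCl₂ (final) to precipitate LDL, then spun at 1000g and supernatant (2/3 of assay volume) removed. IC50 reported.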

SMILES	pIC50
CCC1CN(C(c2cc(C(F)(F)F)cc(C(F)(F)F)c2)c2nnn(C)n2)c2cc(C(F)(F)F)ccc2N1C(=O)N1CCCC1 (stereo unspecified)	4.00
CCC1CN(C(c2cc(C(F)(F)F)cc(C(F)(F)F)c2)c2nnn(C)n2)c2cc(C(F)(F)F)ccc2N1CC1CCCC1 (stereo unspecified)	6.07
CCCCOC(=O)N1c2ccc(C(F)(F)F)cc2N(C(c2cc(C(F)(F)F)cc(C(F)(F)F)c2)c2nnn(C)n2)CC1CC (stereo unspecified)	5.95
CCOC(=O)N1c2ccc(Br)cc2N(C(C(=O)OC)c2cc(C(F)(F)F)cc(C(F)(F)F)c2)CC1CC (stereo unspecified)	5.72
CCOC(=O)N1c2ccc(C(F)(F)F)cc2N(C(c2cc(C(F)(F)F)cc(C(F)(F)F)c2)c2nnn(CC(=O)O)n2)CC1CC (stereo unspecified)	4.26
CCNC(=O)N1c2ccc(C(F)(F)F)cc2N(C(c2cc(C(F)(F)F)cc(C(F)(F)F)c2)c2nnn(C)n2)CC1CC (stereo unspecified)	4.33
CCCCC(CC)COC(=O)N1c2ccc(C(F)(F)F)cc2N(C(c2cc(C(F)(F)F)cc(C(F)(F)F)c2)c2nnn(C)n2)CC1CC (stereo unspecified)	4.20
CCC1CN(C(c2cc(C(F)(F)F)cc(C(F)(F)F)c2)c2nnn(C)n2)c2cc(C(F)(F)F)ccc2N1C(=O)N(C)C (stereo unspecified)	4.00
CCC1CN(C(c2cc(C(F)(F)F)cc(C(F)(F)F)c2)c2nnn(C)n2)c2cc(C(F)(F)F)ccc2N1C(=O)OCC(C)C (stereo unspecified)	6.63
CCOC(=O)N1c2ccc(C(F)(F)F)cc2N(C(c2cc(C(F)(F)F)cc(C(F)(F)F)c2)c2nnn(CC(=O)OC(C)(C)C)n2)CC1CC (stereo unspecified)	4.84
CCOC(=O)N1c2ccc(C(F)(F)F)cc2N(C(c2cc(C(F)(F)F)cc(C(F)(F)F)c2)c2nnn(CC3CC3)n2)CC1CC (stereo unspecified)	5.34
CCC1CN(C(c2cc(C(F)(F)F)cc(C(F)(F)F)c2)c2nnn(C)n2)c2cc(C(F)(F)F)ccc2N1C(=O)OCc1ccccc1 (stereo unspecified)	5.36
CCOC(=O)N1c2ccc(C(F)(F)F)cc2N(C(c2cc(C(F)(F)F)cc(C(F)(F)F)c2)c2nnn(CCN(C)C)n2)CC1CC (stereo unspecified)	5.11
CCOC(=O)N1c2ccc(C(F)(F)F)cc2N(C(c2cc(C(F)(F)F)cc(C(F)(F)F)c2)c2nnn(CCC#N)n2)CC1CC (stereo unspecified)	5.47
CCOC(=O)N1c2ccc(C(F)(F)F)cc2N(C(c2cc(C(F)(F)F)cc(C(F)(F)F)c2)c2nnn(CC(=O)OC)n2)CC1CC (stereo unspecified)	4.49
CCC1CN(C(c2cc(C(F)(F)F)cc(C(F)(F)F)c2)c2nnn(C)n2)c2cc(C(F)(F)F)ccc2N1C(=O)N1CCOCC1 (stereo unspecified)	4.43
CCOC(=O)N1c2ccc(C(F)(F)F)cc2N(C(c2cc(C(F)(F)F)cc(C(F)(F)F)c2)c2nnn(CCC(=O)OC)n2)CC1CC (stereo unspecified)	5.35
CCC1CN(C(c2cc(C(F)(F)F)cc(C(F)(F)F)c2)c2nnn(C)n2)c2cc(C(F)(F)F)ccc2N1C[C@H]1CC[C@H](CC(=O)O)CC1 (stereo partly specified)	5.54
CCOC(=O)N1c2ccccc2N(C(Cc2ccccc2)C(=O)OC)CC1CC (stereo in doubt; (D1)-9a)	< 4.00
CCOC(=O)N1c2ccccc2N(C(Cc2cc(C(F)(F)F)cc(C(F)(F)F)c2)C(=O)OC)CC1CC (stereo in doubt; (D1)-10a)	< 4.00
CCOC(=O)N1c2ccccc2N(C(C(=O)OC)c2cc(C(F)(F)F)cc(C(F)(F)F)c2)CC1CC (stereo in doubt; (D1)-16a)	5.30

SMILES	pIC50
CCOC(=O)N1c2cc(Cl)c(Cl)cc2N(C(C(=O)OC)c2cc(C(F)(F)F)cc(C(F)(F)F)c2)CC1CC (stereo in doubt; (D1)-18a)	4.03
CCOC(=O)N1c2ccc(C(F)(F)F)cc2N(C(C(=O)OC)c2cc(C(F)(F)F)cc(C(F)(F)F)c2)CC1CC (stereo in doubt; (D1)-22a)	6.30
CCOC(=O)N1c2ccc(C(F)(F)F)cc2N(C(c2cc(C(F)(F)F)cc(C(F)(F)F)c2)c2nnn(C)n2)CC1CC (stereo in doubt; (D1)-28a)	6.06
CCC1CN(C(c2cc(C(F)(F)F)cc(C(F)(F)F)c2)c2nnn(C)n2)c2cc(C(F)(F)F)ccc2N1C(=O)NCCO (stereo in doubt; (D1)-33a)	4.00
CCC1CN(C(c2cc(C(F)(F)F)cc(C(F)(F)F)c2)c2nnn(C)n2)c2cc(C(F)(F)F)ccc2N1CC1CCCCC1 (stereo in doubt; (D1)-39a)	5.89
CCOC(=O)N1c2ccc(C(F)(F)F)cc2N(C(c2cc(C(F)(F)F)cc(C(F)(F)F)c2)c2nnn(CCO)n2)CC1CC (stereo in doubt; (D1)-46a)	5.64
CCOC(=O)N1c2ccc(C(F)(F)F)cc2N(C(c2cc(C(F)(F)F)cc(C(F)(F)F)c2)c2nnn(CC(N)=O)n2)CC1CC (stereo in doubt; (D1)-50a)	5.28
CCOC(=O)N1c2ccc(C(F)(F)F)cc2N(C(c2cc(C(F)(F)F)cc(C(F)(F)F)c2)c2nnn(C)n2)C[C@H]1CC (stereo in doubt; (D1)-55a)	6.36
CCOC(=O)N1c2ccc(C(F)(F)F)cc2N(C(c2cc(C(F)(F)F)cc(C(F)(F)F)c2)c2nnn(C)n2)C[C@@H]1CC (stereo in doubt; (D1)-55b)	4.32
CCOC(=O)N1c2ccccc2N(C(Cc2ccccc2)C(=O)OC)CC1CC (stereo in doubt; (D2)-9b)	< 4.00
CCOC(=O)N1c2ccccc2N(C(Cc2cc(C(F)(F)F)cc(C(F)(F)F)c2)C(=O)OC)CC1CC (stereo in doubt; (D2)-10b)	< 4.00
CCOC(=O)N1c2ccccc2N(C(C(=O)OC)c2cc(C(F)(F)F)cc(C(F)(F)F)c2)CC1CC (stereo in doubt; (D2)-16b)	5.07
CCOC(=O)N1c2cc(Cl)c(Cl)cc2N(C(C(=O)OC)c2cc(C(F)(F)F)cc(C(F)(F)F)c2)CC1CC (stereo in doubt; (D2)-18b)	4.03
CCOC(=O)N1c2ccc(C(F)(F)F)cc2N(C(C(=O)OC)c2cc(C(F)(F)F)cc(C(F)(F)F)c2)CC1CC (stereo in doubt; (D2)-22b)	6.25
CCOC(=O)N1c2ccc(C(F)(F)F)cc2N(C(c2cc(C(F)(F)F)cc(C(F)(F)F)c2)c2nnn(C)n2)CC1CC (stereo in doubt; (D2)-28b)	6.64
CCC1CN(C(c2cc(C(F)(F)F)cc(C(F)(F)F)c2)c2nnn(C)n2)c2cc(C(F)(F)F)ccc2N1C(=O)NCCO (stereo in doubt; (D2)-33b)	5.34
CCC1CN(C(c2cc(C(F)(F)F)cc(C(F)(F)F)c2)c2nnn(C)n2)c2cc(C(F)(F)F)ccc2N1CC1CCCCC1 (stereo in doubt; (D2)-39b)	5.24
CCOC(=O)N1c2ccc(C(F)(F)F)cc2N(C(c2cc(C(F)(F)F)cc(C(F)(F)F)c2)c2nnn(CCO)n2)CC1CC (stereo in doubt; (D2)-46b)	5.65
CCOC(=O)N1c2ccc(C(F)(F)F)cc2N(C(c2cc(C(F)(F)F)cc(C(F)(F)F)c2)c2nnn(CC(N)=O)n2)CC1CC (stereo in doubt; (D2)-50b)	4.00
CCOC(=O)N1c2ccc(C(F)(F)F)cc2N(C(c2cc(C(F)(F)F)cc(C(F)(F)F)c2)c2nnn(C)n2)C[C@@H]1CC (stereo in doubt; (D2)-55c)	5.82
CCOC(=O)N1c2ccc(C(F)(F)F)cc2N(C(c2cc(C(F)(F)F)cc(C(F)(F)F)c2)c2nnn(C)n2)C[C@H]1CC (stereo in doubt; (D2)-55d)	6.84

Test system: not listed separately
Test: Half life in rat at 2 mg/kg, iv
Type: ADME, organism-based
Set-up: dose 2 mg/kg, route intravenous
Settings: in vivo

SMILES	half-life
CCOC(=O)N1c2ccc(C(F)(F)F)cc2N(C(c2cc(C(F)(F)F)cc(C(F)(F)F)c2)c2nnn(C)n2)C[C@H]1CC (stereo in doubt; (D2)-55d)	2.4 h

Test system: not listed separately
Test: Clearance in rat at 2 mg/kg, iv
Type: ADME, organism-based
Set-up: dose 2 mg/kg, route intravenous
Settings: in vivo

SMILES	clearance
CCOC(=O)N1c2ccc(C(F)(F)F)cc2N(C(c2cc(C(F)(F)F)cc(C(F)(F)F)c2)c2nnn(C)n2)C[C@H]1CC (stereo in doubt; (D2)-55d)	13 mL/min/kg

Source: ChEMBL document CHEMBL1139176, “Tetrazole and ester substituted tetrahydoquinoxalines as potent cholesteryl ester transfer protein inhibitors” (Bioorg Med Chem Lett, 2007)
